Experiment [1] has as its target T1, Oxysterols receptor LXR-alpha (Homo sapiens) (UniProt Q13133).
T1 sequence (whole entry): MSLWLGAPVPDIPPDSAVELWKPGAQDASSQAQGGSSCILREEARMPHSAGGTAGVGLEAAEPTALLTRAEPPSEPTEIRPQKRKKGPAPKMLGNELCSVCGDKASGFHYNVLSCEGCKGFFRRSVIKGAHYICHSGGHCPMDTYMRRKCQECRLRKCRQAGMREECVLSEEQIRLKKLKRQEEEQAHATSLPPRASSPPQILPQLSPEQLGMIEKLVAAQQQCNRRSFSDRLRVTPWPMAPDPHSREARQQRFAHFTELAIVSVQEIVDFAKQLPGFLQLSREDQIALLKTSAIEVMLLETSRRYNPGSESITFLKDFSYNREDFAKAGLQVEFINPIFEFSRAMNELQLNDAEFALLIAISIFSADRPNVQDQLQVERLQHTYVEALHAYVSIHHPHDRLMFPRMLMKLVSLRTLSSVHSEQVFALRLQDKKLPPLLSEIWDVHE
Nature of the experiment: Transactivation of Gal4-fused LXRalpha LBD (unknown origin) expressed in HepG2 cells at 10 uM after 18 hrs by dual-glo luciferase assay. Type of experiment: cell-based.

Experiment [2] has as its system Mus musculus. Description: Hepatoprotective activity against APAP-induced acute liver injury in C57BL/6N mouse assessed as increase in SOD levels at 30 mg/kg, po administered 45 mins after APAP challenge. It is filed as functional, organism-based. A digest of the protocol:
(§1)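 C57Bl6 mice given a single 500 mg/kg APAP dose, with test agent at 30 mg/kg; surviving mice sacrificed 24 h later, blood and liver collected. Endpoints: serum AST/ALT, liver H&E histology, hepatic Ugt1a1/Ugt2b1/Sult1a1 mRNA, hepatic GSH, SOD activity and MDA, and plasma APAP, APAP-glucuronide and APAP-sulfate by LC–MS/MS. Mean ± SEM, 5–8 animals per group.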

The test system of experiment [3] is Mus musculus. Nature of the experiment: Hepatoprotective activity against APAP-induced acute liver injury in C57BL/6N mouse assessed as upregulation of SULT1A1 mRNA levels at 30 mg/kg, po administered 45 mins after APAP challenge. Type of experiment: functional, organism-based. The method in brief:
as §1

Experiment [4] has as its system Mus musculus. Description: Hepatoprotective activity against APAP-induced acute liver injury in C57BL/6N mouse assessed as reduction in plasma AST levels at 30 mg/kg, po administered 45 mins after APAP challenge. Type of experiment: functional, organism-based. A digest of the protocol: as §1
Experiment [5] addresses T2, G-protein coupled bile acid receptor 1 (Homo sapiens) (UniProt Q8TDU6).
T2 sequence (whole entry): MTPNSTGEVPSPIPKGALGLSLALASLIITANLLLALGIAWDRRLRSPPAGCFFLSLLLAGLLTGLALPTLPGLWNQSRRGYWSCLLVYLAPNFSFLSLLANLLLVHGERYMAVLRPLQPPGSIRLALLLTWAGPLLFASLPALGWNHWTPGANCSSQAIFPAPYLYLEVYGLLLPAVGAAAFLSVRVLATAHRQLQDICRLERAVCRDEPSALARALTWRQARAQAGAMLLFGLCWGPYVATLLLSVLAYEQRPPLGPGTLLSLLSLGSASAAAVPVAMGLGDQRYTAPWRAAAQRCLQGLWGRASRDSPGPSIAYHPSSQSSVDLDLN
Description: Agonist activity at human GPBAR1 expressed in HEK293T cells at 10 uM after 18 hrs by cAMP response element driven luciferase reporter gene assay. It is filed as functional, cell-based.

Active and inactive are the calls of the source. The calls are words filed in the database; no cut-off is given here.

The values below come from ChEMBL document CHEMBL4433207, “Novel Isoxazole Derivatives with Potent FXR Agonistic Activity Prevent Acetaminophen-Induced Liver Injury” (ACS Med Chem Lett, 2019).

In the case of `CC(C)c1onc(-c2c(Cl)cccc2Cl)c1COc1ccc(COc2ccc(C(=O)O)cc2)cc1`, the result in experiment [1] and in experiment [5] was inactive. Besides, the result in experiment [2], in experiment [3] and in experiment [4] was Active.
